Values after ≈ are worked out from the molar mass of the structure shown.
Assays:
Format in all cases: functional
[1] = tested on: Staphylococcus aureus; assay: Antibacterial activity against Staphylococcus aureus ATCC 25923 at 100 ug/ml after 24 hrs by agar well diffusion method; details: ATCC 25923, 24 h, read-out: IZ
How it was run: (§1)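 Agar well diffusion on Mueller Hinton agar (20 mL per dish), seeded homogeneously with liquid bacterial culture by spread plating. Samples loaded directly into wells, dimethylformamide as solvent control, ampicillin as reference drug. Plates incubated at 37 °C for 24 h. All determinations done in triplicate.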

[2] = tested on: Bacillus subtilis; assay: Antibacterial activity against Bacillus subtilis ATCC 6633 at 100 ug/ml after 24 hrs by agar well diffusion method; details: ATCC 6633, 24 h, read-out: IZ; how it was run: as §1
[3] = tested on: Escherichia coli; assay: Antibacterial activity against Escherichia coli ATCC 35218 at 100 ug/ml after 24 hrs by agar well diffusion method; details: ATCC 35218, 24 h, read-out: IZ; how it was run: as §1
[4] = tested on: Pseudomonas aeruginosa; assay: Antibacterial activity against Pseudomonas aeruginosa ATCC 10145 at 100 ug/ml after 24 hrs by agar well diffusion method; details: ATCC 10145, 24 h, read-out: IZ; how it was run: as §1
[5] = tested on: Candida albicans; assay: Antifungal activity against Candida albicans at 100 ug/ml after 72 hrs by agar well diffusion method; details: read-out: IZ
How it was run: (§2)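 Fungi grown on Potato Dextrose Agar (20 mL per dish), seeded homogeneously with liquid culture by spread plating. Samples loaded directly into agar wells, with dimethylformamide as solvent control and clotrimazole as reference drug. Plates incubated at 25 °C for 72 h, triplicate determinations.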

[6] = tested on: Aspergillus fumigatus; assay: Antifungal activity against Aspergillus fumigatus at 100 ug/ml after 72 hrs by agar well diffusion method; details: read-out: IZ; how it was run: as §2
[7] = tested on: Staphylococcus aureus; assay: Antibacterial activity against Staphylococcus aureus ATCC 25923 after 24 hrs by agar well diffusion method; details: ATCC 25923, 24 h; how it was run: as §1
[8] = tested on: Bacillus subtilis; assay: Antibacterial activity against Bacillus subtilis ATCC 6633 after 24 hrs by agar well diffusion method; details: ATCC 6633, 24 h; how it was run: as §1
[9] = tested on: Escherichia coli; assay: Antibacterial activity against Escherichia coli ATCC 35218 after 24 hrs by agar well diffusion method; details: ATCC 35218, 24 h; how it was run: as §1
[10] = tested on: Pseudomonas aeruginosa; assay: Antibacterial activity against Pseudomonas aeruginosa ATCC 10145 after 24 hrs by agar well diffusion method; details: ATCC 10145, 24 h; how it was run: as §1
[11] = tested on: Candida albicans; assay: Antifungal activity against Candida albicans after 72 hrs by agar well diffusion method; how it was run: as §2
[12] = tested on: Aspergillus fumigatus; assay: Antifungal activity against Aspergillus fumigatus after 72 hrs by agar well diffusion method; how it was run: as §2

SMILES | MIC [7] [µg/mL] | MIC [8] [µg/mL] | MIC [9] [µg/mL] | MIC [10] [µg/mL] | MIC [11] [µg/mL] | MIC [12] [µg/mL] | zone of inhibition at 100 µg/mL [1] [mm] | zone of inhibition at 100 µg/mL [2] [mm] | zone of inhibition at 100 µg/mL [3] [mm] | zone of inhibition at 100 µg/mL [4] [mm] | zone of inhibition at 100 µg/mL [5] [mm] | zone of inhibition at 100 µg/mL [6] [mm]
N#CSc1c(-c2ccc([N+](=O)[O-])cc2)nc2sc(Cc3noc4ccccc34)nn12 | 2 (≈ 4.6 µM) | 2.5 (≈ 5.75 µM) | 4 (≈ 9.21 µM) | 3 (≈ 6.91 µM) | 3.5 (≈ 8.06 µM) | 3.5 (≈ 8.06 µM) | 9 | 8 | 7 | 10 | 11 | 9
COc1ccc(-c2nc3sc(Cc4noc5ccccc45)nn3c2SC#N)cc1 | 2 (≈ 4.77 µM) | 1 (≈ 2.38 µM) | 3 (≈ 7.15 µM) | 1.5 (≈ 3.58 µM) | 2.5 (≈ 5.96 µM) | 2.5 (≈ 5.96 µM) | 9 | 15 | 13 | 19 | 20 | 16
O=c1oc2ccccc2cc1-c1cn2nc(Cc3noc4ccccc34)sc2n1 | 3 (≈ 7.49 µM) | 1 (≈ 2.5 µM) | 3.5 (≈ 8.74 µM) | 3 (≈ 7.49 µM) | 2.5 (≈ 6.24 µM) | 3.5 (≈ 8.74 µM) | 13 | 15 | 10 | 10 | 20 | 13

Now those with a lower MIC [7], led by results:

MIC [7] [µg/mL] | MIC [8] [µg/mL] | MIC [9] [µg/mL] | MIC [10] [µg/mL] | MIC [11] [µg/mL] | MIC [12] [µg/mL] | SMILES | zone of inhibition at 100 µg/mL [1] [mm] | zone of inhibition at 100 µg/mL [2] [mm] | zone of inhibition at 100 µg/mL [3] [mm] | zone of inhibition at 100 µg/mL [4] [mm] | zone of inhibition at 100 µg/mL [5] [mm] | zone of inhibition at 100 µg/mL [6] [mm]
1.5 (≈ 3.85 µM) | 1.5 (≈ 3.85 µM) | 3 (≈ 7.7 µM) | 2 (≈ 5.14 µM) | 3.5 (≈ 8.99 µM) | 2.5 (≈ 6.42 µM) | N#CSc1c(-c2ccccc2)nc2sc(Cc3noc4ccccc34)nn12 | 16 | 14 | 12 | 17 | 12 | 15
1 (≈ 2.43 µM) | 2.5 (≈ 6.08 µM) | 3 (≈ 7.29 µM) | 2 (≈ 4.86 µM) | 3 (≈ 7.29 µM) | 3.5 (≈ 8.51 µM) | Brc1c(-c2ccccc2)nc2sc(Cc3noc4ccccc34)nn12 | 18 | 12 | 11 | 16 | 14 | 12
1 (≈ 2.27 µM) | 2.5 (≈ 5.68 µM) | 2 (≈ 4.54 µM) | 3 (≈ 6.81 µM) | 2.5 (≈ 5.68 µM) | 2.5 (≈ 5.68 µM) | O=Nc1c(-c2ccc(Br)cc2)nc2sc(Cc3noc4ccccc34)nn12 | 16 | 12 | 14 | 12 | 17 | 15

Reference: ChEMBL document CHEMBL1152495, “Synthesis and antimicrobial studies of novel methylene bridged benzisoxazolyl imidazo[2,1-b][1,3,4]thiadiazole derivatives” (2009)
